XBP1 UPR activ = adaptive UPR (XBP1) activation; CHO-XBP1 luciferase reporter, IRE1-XBP1 UPR activation, luminescence; percent of tunicamycin response, DMSO as zero; activation, % at 20 µM; hit rate 0.33% among 330,000; AID 463104;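 active = versus positive control, 20 µM dose yields 30% or more activation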;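 note: 100% = tunicamycin at 10 µg/mL and 0% = DMSO only wells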
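Material: CHO-XBP1 cells stably carrying IRE1-XBP1-driven luciferase reporter | Medium: F12 with 10% serum | Compound dosing: 20 µM single concentration, DMSO 1% | Incubation: Overnight seeding at 37 °C, 6 h compound treatment at 37 °C | Detection: Steady-Glo luminescence read | Read-out basis: % activation of reporter signal versus tunicamycin and DMSO controls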
Apaf1 inhib = inhibitors of human Apaf-1 apoptosome; O14727; reconstituted apoptosome caspase-3 activity, DEVD-Rh110 fluorescence; inhibition, % at 20 µM; hit rate 0.71% among 330,000; active = inhibition of at least 40% at 20 µM;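 note: plate controls were DMSO wells for no effect and DEVD-CHO caspase inhibitor wells for full effect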
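Medium: Hepes buffer, pH 7.5 / System: biochemical Apaf-1 apoptosome reconstitution / Measured by: Rh110 fluorescence, excitation 480 nm, emission 540 nm / Times: compound with Apaf-1, dATP, procaspase-3 30 min, then 50 min reaction, room temperature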
Mdm2 MdmX PPI = disrupts the human Mdm2-MdmX interaction; O15151+Q00987; SaOS-2 split-luciferase Mdm2/MdmX complementation, luminescence; inhibition, % at 8 µM; hit rate 3% among 330,000; AID 485346;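 active = inhibition of at least 50% at 8 µM in the primary screen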
Target sequence (O15151 whole entry, looked up): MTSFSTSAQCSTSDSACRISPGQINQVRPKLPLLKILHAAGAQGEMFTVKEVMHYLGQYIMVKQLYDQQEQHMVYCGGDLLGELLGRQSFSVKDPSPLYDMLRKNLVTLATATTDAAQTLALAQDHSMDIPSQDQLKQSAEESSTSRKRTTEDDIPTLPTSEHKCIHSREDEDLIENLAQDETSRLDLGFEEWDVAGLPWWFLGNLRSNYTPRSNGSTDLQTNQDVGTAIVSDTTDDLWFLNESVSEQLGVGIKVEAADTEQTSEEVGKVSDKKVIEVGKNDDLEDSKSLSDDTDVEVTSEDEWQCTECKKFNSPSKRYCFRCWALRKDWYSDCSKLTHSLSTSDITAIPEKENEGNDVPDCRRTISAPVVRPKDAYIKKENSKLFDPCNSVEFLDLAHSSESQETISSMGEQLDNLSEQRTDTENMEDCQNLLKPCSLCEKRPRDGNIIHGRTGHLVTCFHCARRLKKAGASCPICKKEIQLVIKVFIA
Target sequence (Q00987 whole entry, looked up): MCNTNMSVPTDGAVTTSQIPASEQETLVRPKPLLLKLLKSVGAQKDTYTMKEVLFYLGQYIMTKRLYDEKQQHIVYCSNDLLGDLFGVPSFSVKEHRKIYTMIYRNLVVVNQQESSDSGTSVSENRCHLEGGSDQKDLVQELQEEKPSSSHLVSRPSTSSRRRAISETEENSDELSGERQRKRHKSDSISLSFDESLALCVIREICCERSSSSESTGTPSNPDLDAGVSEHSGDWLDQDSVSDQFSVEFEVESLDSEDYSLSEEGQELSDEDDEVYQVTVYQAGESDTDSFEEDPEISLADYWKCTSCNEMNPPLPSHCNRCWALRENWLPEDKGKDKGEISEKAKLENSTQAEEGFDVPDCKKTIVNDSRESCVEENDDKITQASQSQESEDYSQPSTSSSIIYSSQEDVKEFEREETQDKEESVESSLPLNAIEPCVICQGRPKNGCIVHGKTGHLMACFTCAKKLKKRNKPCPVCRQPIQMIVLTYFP
UPR CHOP act = apoptotic UPR (CHOP) activation | CHO-CHOP luciferase reporter, luminescence; percent of tunicamycin response over DMSO baseline | hit rate 0.34% among 330,000 | activation, % at 10 µM | AID 449763;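 active = at 10 µM dose, activation of 40% or more, normalized to positive control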;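 note: 100% = tunicamycin at 10 µg/mL and 0% = DMSO alone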
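System: CHO-CHOP luciferase reporter cell line; amount: 500 cells/well; buffer or medium: F12 medium containing 10% fetal bovine serum; incubation: 6 h compound exposure at 37 °C after overnight seeding; measured by: luciferase luminescence after 10 min with Steady-Glo reagent; evaluation: % reporter activation, DMSO baseline versus tunicamycin full activation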
UBC13 polyUb = human UBC13 polyubiquitination inhibition | inhibition, % at 20 µM | P61088 | UBC13 polyubiquitin chain formation, TR-FRET | hit rate 0.47% among 330,000; in the data active = inhibition above about 45%, passing the limit was not always enough
UPR CHOP confirm = apoptotic UPR (CHOP) activation, confirmed | shares compounds with UPR CHOP act | CHO-CHOP cells, CHOP-luciferase reporter luminescence; percent of tunicamycin response, DMSO as zero | activation, % at 10 µM | hit rate 64% among 1,000 | AID 463112; in the data active = activation above about 33%;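 note: 0% = DMSO wells and 100% = tunicamycin 10 µg/mL wells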
XBP1 UPR conf = confirmation of adaptive unfolded protein response (XBP1) activators; shares compounds with XBP1 UPR activ; CHO-XBP1 IRE1-XBP1 luciferase reporter, luminescence; activation, % at 20 µM; hit rate 63% among 1,000; AID 485299;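 active = reporter signal at least 30% of the positive control's activation in two or more of four replicate wells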;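 note: plate controls were DMSO negative control for no effect and tunicamycin 10 µg/mL positive control for full effect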
Mdm2-MdmX conf = confirmation of human Mdm2/MdmX interaction inhibitors; shares compounds with Mdm2 MdmX PPI; AID 489028; hit rate 55% among 10,000; inhibition, % at 8 µM; Mdm2-MdmX binding, luminescent assay; in the data active = inhibition above about 40%
FLuc counter = inhibits full-length luciferase, flagging false Mdm2/MdmX hits. SaOS-2 full-length luciferase counterscreen, luminescence. AID 504607. shares compounds with Mdm2 MdmX PPI. hit rate 77% among 6,200. inhibition, % at 8 µM;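 active = mean inhibition at 8 µM reaching about 37%, which flags the compound as non-specific, limit read from the data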;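 note: p53-null SaOS-2 cells with luciferase driven by a doxycycline-inducible promoter; compound on cells about two nights before reading with doxycycline added after day one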
Active calls of the source: *; x = not tested or not shown. The list is not random: actives were taken first. Their share in the collection is about 4.1%.

SMILES	XBP1 UPR activ	Apaf1 inhib	Mdm2 MdmX PPI	UPR CHOP act	UBC13 polyUb	UPR CHOP confirm	Mdm2-MdmX conf	FLuc counter	others
O=c1cc(-c2ccc(Br)cc2)[nH][nH]1	-2.7	33.3	-2.8	-1.1	-11.6	x	x	x
CCc1nnc(NS(=O)(=O)c2ccc(NC(=S)NC(=O)/C=C/c3ccc(C(C)C)cc3)cc2)s1	-1.2	21.7	1.7	7.4	-56.2	x	x	x
COCCCNC(=O)c1c(N)n(-c2ccc(S(N)(=O)=O)cc2)c2nc3ccccc3nc12	-2.0	19.3	19.3	-0.9	7.3	x	x	x
O=C1S/C(=C\C=C\c2ccco2)C(=O)N1c1ccc(O)cc1	36.8*	24.6	28.5	168.1*	15.8	3.9	x	x	XBP1 UPR conf=2.0
O=C(C[C@H]1C[C@H](C(=O)N2CCCCC2)[C@@]2(CCc3ccccc3)c3[nH]c4ccc(Cl)cc4c3CCN2C1=O)NCCN1CCOCC1	-4.7	33.7	83.1*	52.1*	x	0.3	42.1*	42.1*
Cc1cc(C(=O)CCl)c(C)n1CCc1ccc(F)cc1	8.2	0.9	91.9*	178.9*	9.4	195.1*	61.8*	34.4
CCc1cccc2sc(N3CCN(C(=O)c4ccc([N+](=O)[O-])o4)CC3)nc12	-2.7	14.9	93.8*	157.4*	-11.2	140.9*	75.2*	46.4*
Cc1ccc(S(=O)(=O)N2CCOC2CNC(=O)C(=O)NCCN2CCOCC2)cc1 (stereo unspecified)	-5.4	-4.0	-6.5	2.2	6.7	x	x	x
C=CCNS(=O)(=O)c1ccc2nsnc2c1	4.1	-21.5	14.2	-0.2	-3.3	x	x	x
Cc1ccc2[nH]cc(C(=O)CCl)c2c1	-6.3	11.8	82.4*	347.8*	-4.3	189.2*	67.5*	57.6*
CCN1CCc2nc3ccccc3c(C(=O)Nc3ccc(NC(C)=O)cc3)c2C1	-3.2	1.4	3.1	-2.1	-2.5	x	x	x
CCOc1cc(/C=C2/NC(=S)NC2=O)ccc1OCc1ccc([N+](=O)[O-])cc1	126.9*	-7.5	59.9*	165.0*	-15.0	25.6	34.8	x	XBP1 UPR conf=39.4*
CNC(=O)c1cc(NC(=O)CCn2nc(-c3ccc(C)cc3)c3ccccc3c2=O)ccc1OC	1.1	-7.1	4.1	1.2	-0.3	x	x	x
C=CCNC(=O)c1ccc(NC(=O)CC2SC(N3CCCC3)=NC2=O)cc1 (stereo unspecified)	0.3	-9.3	7.2	0.7	0.1	x	x	x
OCCSc1c(F)c(SCCO)c(SCCO)c(F)c1SCCO	-1.3	-10.5	-0.7	1.3	4.0	x	x	x
Cc1ccc2nsnc2c1NC(=O)c1ccc([N+](=O)[O-])o1	-2.9	3.8	36.9	3.2	-0.9	x	x	x
CC1Cc2cc(S(=O)(=O)N3CCCCC3C)ccc2N1C(=O)C1CCC1 (stereo unspecified)	-0.3	13.5	21.1	-2.0	4.4	x	x	x
Nn1c(COc2ccccc2F)nnc1SCC(=O)NC1CCCCC1	0.1	3.5	8.4	1.8	0.4	x	x	x
O=C(CCN1C(=O)/C(=C/c2ccccc2Cl)SC1=S)Nc1ccccn1	-0.5	3.4	13.6	1.0	-9.3	x	x	x
CCOC(=O)c1nn(-c2ccc(OCC)cc2)c2nc(-c3ccco3)c(C#N)c(=O)n12	74.7*	-4.2	31.4	53.3*	-2.6	28.4	x	x	XBP1 UPR conf=51.9*
Cc1ccc(Sc2nc(-c3ccccc3)nnc2C(F)(F)F)cc1	-10.1	-2.9	54.0*	40.3*	5.3	119.6*	3.6	x
O=C(NCc1cccs1)c1ccc(N2CCCCC2)nc1	30.0	-8.9	-31.4	3.6	-3.6	x	x	x	XBP1 UPR conf=20.7
CCOC(=O)C1=C(CCl)NC(=O)NC1c1ccc2c(c1)OCO2 (stereo unspecified)	-5.4	0.4	58.8*	44.0*	12.3	36.8*	26.9	x
COc1cccc(-n2c(SCC(=O)N3CCc4ccccc43)nnc2-c2c[nH]c3ccccc23)c1	336.3*	11.7	74.9*	102.2*	-24.5	43.0*	48.9*	82.7*	XBP1 UPR conf=229.4*
CCn1c(SCC(=O)Nc2ccc(F)cc2)nnc1-c1cnccn1	-1.6	8.4	4.6	1.9	-4.3	x	x	x
SMILES	XBP1 UPR activ	Apaf1 inhib	Mdm2 MdmX PPI	UPR CHOP act	UBC13 polyUb	UPR CHOP confirm	Mdm2-MdmX conf	FLuc counter	others
O=Cc1[nH]c2ccccc2c1N(C(=O)CCl)c1ccc([N+](=O)[O-])cc1	3.1	8.6	97.4*	54.7*	-4.7	-0.2	94.0*	25.5
Cc1ccccc1CS(=O)(=O)c1ncc(Cl)c(C(=O)Nc2ccc(F)cc2)n1	-9.3	2.8	100.0*	186.5*	10.3	100.8*	65.4*	52.1*
COc1cccc(C(=O)Oc2c(CN3CCOCC3)cc(Cl)c3cccnc23)c1	19.3	17.1	53.5*	80.4*	-7.0	28.3	56.1*	49.4*
Cc1ccc2nc(Cl)c3nnnn3c2c1	-7.3	-5.2	97.3*	139.2*	-1.3	-6.5	90.3*	11.0
S=c1[nH]nc(-c2cc(-c3ccccc3)n[nH]2)n1/N=C/C(Br)=C/c1ccccc1	12.2	14.2	99.8*	109.5*	-25.1	130.3*	84.0*	24.2
Cc1ccc(SCc2cc(=O)[nH]c(Nc3nc(C)c4cccc(C)c4n3)n2)cc1	13.3	5.8	28.3	0.9	-20.9	x	x	x
CCOc1ccc(-c2nnc(SCC(=O)Nc3ccc4c(c3)c3ccccc3n4CC)n2N)cc1	215.5*	-17.1	70.5*	115.7*	-7.2	46.5*	70.8*	23.1	XBP1 UPR conf=191.4*
COc1cc(C(=O)Oc2c(CN3CCOCC3)cc(Cl)c3cccnc23)cc(OC)c1OC	24.0	5.4	65.2*	62.2*	2.4	56.0*	46.0*	38.6*
O=C(NCCc1ccc(O)c(O)c1)C1COc2ccccc2O1 (stereo unspecified)	49.5*	14.7	11.3	64.3*	-1.5	9.2	x	x	XBP1 UPR conf=46.2*
c1ccc(-c2nc(N3CCCCCC3)c3ccccc3n2)nc1	0.3	-8.6	83.6*	82.3*	11.6	30.8	85.8*	21.1
COc1cccc(OCC(=O)Nc2c3c(nn2-c2ccc(F)cc2)CS(=O)(=O)C3)c1	4.1	6.5	27.6	2.0	-6.9	x	x	x
c1ccc(CCNc2nc(-c3ccccn3)nc3ccccc23)cc1	14.2	2.3	92.8*	43.7*	-4.2	30.2	88.9*	23.0
COc1ccc(NC(=O)c2nc(S(=O)(=O)Cc3cccc(C)c3)ncc2Cl)c(OC)c1	-5.5	7.6	84.8*	61.4*	5.1	295.9*	70.1*	23.1
CCn1cc(C(=O)NC(=S)Nc2sc3c(c2C(=O)OC)CCCCCC3)cn1	60.1*	14.5	41.9	70.6*	-6.7	35.2*	x	x	XBP1 UPR conf=56.9*
COc1cc(NC(=O)c2ccc(C)cc2C)ccc1NC(=O)c1cc2ccccc2o1	148.0*	-9.0	84.1*	56.2*	14.0	15.1	62.5*	38.5*	XBP1 UPR conf=71.8*
